Source: ChEMBL document CHEMBL1909618, “Non-steroidal dissociated glucocorticoid agonists: indoles as A-ring mimetics and function-regulating pharmacophores” (Bioorg Med Chem Lett, 2011)

Assays:
[1] = target: T1, Glucocorticoid receptor (Homo sapiens) (UniProt P04150); assay: Agonist activity at glucocorticoid receptor in HFF assessed as inhibition of IL1-induced IL-6 production after 18 to 24 hrs relative to Dexamethasone; type: functional
T1 sequence (whole entry): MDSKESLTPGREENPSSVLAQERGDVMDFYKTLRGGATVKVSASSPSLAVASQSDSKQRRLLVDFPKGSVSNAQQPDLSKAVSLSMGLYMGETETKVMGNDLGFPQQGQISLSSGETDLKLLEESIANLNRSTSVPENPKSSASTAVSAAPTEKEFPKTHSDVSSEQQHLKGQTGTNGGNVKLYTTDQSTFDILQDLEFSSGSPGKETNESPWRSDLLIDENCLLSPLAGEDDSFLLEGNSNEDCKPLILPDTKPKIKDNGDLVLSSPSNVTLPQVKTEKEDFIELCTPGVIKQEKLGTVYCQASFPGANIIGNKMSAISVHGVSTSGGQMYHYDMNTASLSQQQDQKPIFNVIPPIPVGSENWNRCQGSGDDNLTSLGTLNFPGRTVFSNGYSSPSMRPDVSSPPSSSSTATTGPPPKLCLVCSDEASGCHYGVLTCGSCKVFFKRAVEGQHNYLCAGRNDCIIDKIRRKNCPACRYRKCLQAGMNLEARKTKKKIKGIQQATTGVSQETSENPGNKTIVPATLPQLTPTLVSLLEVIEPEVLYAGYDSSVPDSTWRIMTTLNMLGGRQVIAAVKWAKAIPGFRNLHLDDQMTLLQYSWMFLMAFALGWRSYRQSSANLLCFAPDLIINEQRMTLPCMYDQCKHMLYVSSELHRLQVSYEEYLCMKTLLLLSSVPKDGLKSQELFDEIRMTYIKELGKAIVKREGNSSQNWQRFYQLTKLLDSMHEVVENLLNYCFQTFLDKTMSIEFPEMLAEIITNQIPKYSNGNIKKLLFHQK
Procedure, shortened: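 Human foreskin fibroblasts stimulated with IL-1 (1 ng/mL) in the presence of test compound, incubated at 37 °C for 18–24 h. IL-6 in the culture medium was quantified by electrochemiluminescence, DELFIA or ELISA. IC50 and % maximal efficacy were reported.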

Progesterone receptor = target: T2, Progesterone receptor (Homo sapiens, UniProt P06401); assay: Displacement of tetramethylrhodamine-labeled RU-486 from human recombinant progesterone receptor expressed in baculovirus infected insect cells by fluorescence polarization assay
T2 sequence (P06401 whole entry): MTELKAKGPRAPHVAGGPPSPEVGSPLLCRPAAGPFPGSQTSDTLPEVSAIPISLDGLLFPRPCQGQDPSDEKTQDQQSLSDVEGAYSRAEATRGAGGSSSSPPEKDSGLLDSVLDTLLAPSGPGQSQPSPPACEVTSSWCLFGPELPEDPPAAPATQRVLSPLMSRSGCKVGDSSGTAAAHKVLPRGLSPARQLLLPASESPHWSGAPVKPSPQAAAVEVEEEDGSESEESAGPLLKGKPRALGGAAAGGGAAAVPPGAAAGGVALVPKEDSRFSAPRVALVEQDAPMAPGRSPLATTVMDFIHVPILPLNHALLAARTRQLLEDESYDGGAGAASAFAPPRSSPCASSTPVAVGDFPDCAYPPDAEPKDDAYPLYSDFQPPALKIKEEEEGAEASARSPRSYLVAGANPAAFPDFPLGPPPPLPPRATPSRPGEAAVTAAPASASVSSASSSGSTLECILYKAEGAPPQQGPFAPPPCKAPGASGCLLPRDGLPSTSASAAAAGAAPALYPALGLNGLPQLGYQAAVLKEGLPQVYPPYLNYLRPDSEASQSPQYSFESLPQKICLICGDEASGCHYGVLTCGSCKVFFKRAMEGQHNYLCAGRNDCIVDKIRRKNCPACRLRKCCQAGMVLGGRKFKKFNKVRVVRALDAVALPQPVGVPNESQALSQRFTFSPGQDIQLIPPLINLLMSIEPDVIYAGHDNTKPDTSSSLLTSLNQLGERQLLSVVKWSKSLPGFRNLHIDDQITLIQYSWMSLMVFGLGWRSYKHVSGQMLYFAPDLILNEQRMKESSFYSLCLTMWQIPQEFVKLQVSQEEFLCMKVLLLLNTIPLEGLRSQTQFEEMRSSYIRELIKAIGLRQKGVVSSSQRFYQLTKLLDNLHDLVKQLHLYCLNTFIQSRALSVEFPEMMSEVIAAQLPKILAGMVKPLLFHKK
Procedure, shortened: (§1)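 Fluorescence polarization competition assays with recombinant human receptors in lysates of baculovirus-infected insect cells. Reactions contained 1% DMSO and ran 1 h at room temperature.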

[2] = target: T3, Mineralocorticoid receptor (Homo sapiens, UniProt P08235); assay: Displacement of tetramethylrhodamine-labeled Dexamethasone from human recombinant mineralocorticoid receptor expressed in baculovirus infected insect cells by fluorescence polarization assay; procedure, shortened: as §1
T3 sequence (P08235 whole entry): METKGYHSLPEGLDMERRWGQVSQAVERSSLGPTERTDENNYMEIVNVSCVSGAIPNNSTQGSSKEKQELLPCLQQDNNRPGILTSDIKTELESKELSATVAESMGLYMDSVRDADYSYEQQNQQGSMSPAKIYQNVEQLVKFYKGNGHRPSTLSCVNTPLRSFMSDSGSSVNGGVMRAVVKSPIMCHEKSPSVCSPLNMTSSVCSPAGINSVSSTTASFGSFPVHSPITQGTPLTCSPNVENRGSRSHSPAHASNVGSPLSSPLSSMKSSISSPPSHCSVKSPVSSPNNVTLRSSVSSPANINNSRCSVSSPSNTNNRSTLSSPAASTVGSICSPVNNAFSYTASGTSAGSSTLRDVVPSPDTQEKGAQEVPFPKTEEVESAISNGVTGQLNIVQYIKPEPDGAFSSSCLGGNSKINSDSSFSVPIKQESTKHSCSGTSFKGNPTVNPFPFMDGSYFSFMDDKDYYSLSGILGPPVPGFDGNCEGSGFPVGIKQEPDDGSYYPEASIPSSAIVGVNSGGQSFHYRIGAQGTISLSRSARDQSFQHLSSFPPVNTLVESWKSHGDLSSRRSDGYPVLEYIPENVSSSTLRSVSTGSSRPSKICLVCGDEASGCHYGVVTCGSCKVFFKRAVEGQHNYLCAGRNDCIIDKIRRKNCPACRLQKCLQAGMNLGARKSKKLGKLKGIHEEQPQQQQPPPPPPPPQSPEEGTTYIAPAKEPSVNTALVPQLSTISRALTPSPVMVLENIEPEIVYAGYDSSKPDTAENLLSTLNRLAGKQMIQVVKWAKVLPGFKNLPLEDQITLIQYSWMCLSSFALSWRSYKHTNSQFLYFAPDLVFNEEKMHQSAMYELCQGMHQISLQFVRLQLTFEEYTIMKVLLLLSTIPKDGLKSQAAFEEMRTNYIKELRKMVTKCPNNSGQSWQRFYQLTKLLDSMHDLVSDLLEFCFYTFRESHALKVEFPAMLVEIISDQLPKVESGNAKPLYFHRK

Glucocorticoid receptor [3] = target: T4, Glucocorticoid receptor (Homo sapiens, UniProt P04150); assay: Transactivation activity of glucocorticoid receptor in HFF assessed as induction of aromatase activity by measuring beta-estradiol activity after 18 to 24 hrs by ELISA
T4 sequence (P04150 whole entry): T1 sequence (whole entry)

Glucocorticoid receptor [4] = target: T4, Glucocorticoid receptor; assay: Displacement of tetramethylrhodamine-labeled Dexamethasone from human recombinant glucocorticoid receptor expressed in baculovirus infected insect cells by fluorescence polarization assay
[5] = target: T1, Glucocorticoid receptor (Homo sapiens); assay: Transactivation activity of glucocorticoid receptor in HFF assessed as induction of aromatase activity by measuring beta-estradiol activity after 18 to 24 hrs by ELISA relative to Dexamethasone
Glucocorticoid receptor [6] = target: T4, Glucocorticoid receptor; assay: Agonist activity at glucocorticoid receptor in HFF assessed as inhibition of IL1-induced IL-6 production after 18 to 24 hrs; type: functional

Structure (SMILES)	Efficacy [1] [%]	IC50 (Progesterone receptor) [nM]	IC50 [2] [nM]	EC50 (Glucocorticoid receptor [3]; read-out: EC50) [nM]	IC50 (Glucocorticoid receptor [4]) [nM]	Efficacy [5] [%]	IC50 (Glucocorticoid receptor [6]) [nM]	EC50 (Glucocorticoid receptor [3])
COc1ccc(F)cc1C(C)(C)CC(O)(Cc1cc2cccc(C#N)c2[nH]1)C(F)(F)F (racemic)	30	> 2000	1420	> 2000	27	–	> 2000	–
COc1ccc(F)cc1C(C)(C)CC(O)(Cc1cc2cc(C)ccc2[nH]1)C(F)(F)F (racemic)	86	1800	1250	230	66	104	113	–
C[C@@H]1C[C@H]2[C@@H]3CCC4=CC(=O)C=C[C@]4(C)[C@@]3(F)[C@@H](O)C[C@]2(C)[C@@]1(O)C(=O)CO [DEXAMETHASONE]	–	> 2000	–	–	–	–	–	–
COc1ccc(F)cc1C(C)(C)CC(O)(Cc1cc2c(C(F)(F)F)cccc2[nH]1)C(F)(F)F (racemic)	70	> 2000	> 2000	–	160	30	290	Not Active
COc1ccc(F)cc1C(C)(C)CC(O)(Cc1cc2cccc(C(F)(F)F)c2[nH]1)C(F)(F)F (racemic)	–	1750	1650	> 2000	120	–	> 2000	–
COc1ccc(F)cc1C(C)(C)CC(O)(Cc1cc2ccc(C(F)(F)F)cc2[nH]1)C(F)(F)F (racemic)	–	1600	910	> 2000	77	–	> 2000	–
COc1ccc(F)cc1C(C)(C)CC(O)(Cc1cc2cccc(C)c2[nH]1)C(F)(F)F (racemic)	26	1450	1040	> 2000	56	26	> 2000	–
COc1ccc(F)cc1C(C)(C)CC(O)(Cc1cc2cc(C(F)(F)F)ccc2[nH]1)C(F)(F)F (racemic)	77	> 2000	> 2000	640	290	65	191	–

Stronger by IC50 (Progesterone receptor), values ahead:

Efficacy [1] [%]	IC50 (Progesterone receptor) [nM]	IC50 [2] [nM]	EC50 (Glucocorticoid receptor [3]; read-out: EC50) [nM]	IC50 (Glucocorticoid receptor [4]) [nM]	Efficacy [5] [%]	IC50 (Glucocorticoid receptor [6]) [nM]	EC50 (Glucocorticoid receptor [3])	Structure (SMILES)
88	415	585	45	32	99	16	–	CC(C)(CC(O)(Cc1cc2ccccc2[nH]1)C(F)(F)F)c1cc(Br)cc2c1OCC2 (racemic)
75	930	435	473	15	89	36	–	COc1ccc(F)cc1C(C)(C)CC(O)(Cc1cc2cccc(F)c2[nH]1)C(F)(F)F (racemic)
91	350	415	9	30	110	6	–	COc1ccc(F)cc1C(C)(C)CC(O)(Cc1cc2c(C)cccc2[nH]1)C(F)(F)F (racemic)
60	1250	720	976	38	70	334	–	COc1ccc(F)cc1C(C)(C)CC(O)(Cc1cc2ccc(C)cc2[nH]1)C(F)(F)F (racemic)
95	145	240	16	10	105	7	–	Cc1cc2c(c(C(C)(C)CC(O)(Cc3cc4ccccc4[nH]3)C(F)(F)F)c1)OCC2 (racemic)
–	1400	405	–	405	–	–	–	CC(C)(C[C@](O)(Cc1cc2ccc(C#N)cc2[nH]1)C(F)(F)F)c1cc(S(C)(=O)=O)cc2c1OCC2
83	225	400	311	19	103	10	–	CC(C)(CC(O)(Cc1cc2ccccc2[nH]1)C(F)(F)F)c1cccc2c1OCC2 (racemic)
90	255	265	125	8	98	21	–	CC(C)(CC(O)(Cc1cc2ccccc2[nH]1)C(F)(F)F)c1cc(F)cc2c1OCC2 (racemic)
20	1200	1100	> 2000	> 2000	20	> 2000	–	COc1ccc(F)cc1C(C)(C)C[C@](O)(Cc1cc2ccccc2[nH]1)C(F)(F)F
94	265	350	33	30	84	29	–	COc1ccc(F)cc1C(C)(C)CC(O)(Cc1cc2ccc(F)cc2[nH]1)C(F)(F)F (racemic)
84	405	405	94	24	98	78	–	COc1ccc(F)cc1C(C)(C)CC(O)(Cc1cc2cc(F)ccc2[nH]1)C(F)(F)F (racemic)
